Data set [1] relates to clinical isolates of S. aureus / staphylococci resistant to FA. As to conditions: cited from earlier work.
Data set [2] relates to 29 clinical isolates of S. aureus. Description: MIC against multidrug-resistant clinical isolates of S. aureus. It counts as cell-based, Staphylococcus aureus. As to conditions: 29 multidrug-resistant clinical isolates.
The subject of data set [3] is S. aureus strains in the United States. As to conditions: analysis conducted in 2011; cited from earlier work.
Data set [4] has as its system S. aureus ATCC 29213. Briefly: MIC, CLSI broth microdilution. The following applies: for antibacterial activity relative to FA: S. aureus ATCC 29213, MIC; for MIC fold worse than FA: S. aureus ATCC 29213. Format: cell-based, Staphylococcus aureus. An outline of the steps: (§1)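 Broth microdilution followed CLSI, in cation-adjusted Mueller-Hinton broth in round-bottom wells, run in biological triplicate. Reference strains came from ATCC.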
A general note: Dilution methods test growth across graded concentrations, often in twofold steps.

For data set [5] the following is noted: human, in vivo; cited from earlier work.
Data set [6] has as its system six clinical isolates of E. faecium (VRE). Description: MIC against clinical isolates of E. faecium. It counts as cell-based, Enterococcus faecium. As to conditions: for activity against VRE clinical isolates: E. faecium clinical isolates with high levels of vancomycin resistance.
Data set [7] concerns human foreskin fibroblast-1 cells (HFF-1). Description: Cell viability, Alamar Blue, 72 h. Format: cell-based. An outline of the steps:
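HFF-1 fibroblasts were grown in DMEM with 15% fetal bovine serum, 100 μg/mL penicillin and 100 μg/mL streptomycin at 37 °C under 5% CO2. Cells were harvested, seeded and left to adhere. They were exposed to compounds in DMSO (1% final) for 72 h, and viability was then read by Alamar Blue. Raptinal (20 μM) served as the dead control.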
For orientation: Resazurin is reduced to fluorescent resorufin, in cell work by metabolically active cells.

The conditions of data set [8]: mouse, in vivo.
Data set [9] relates to S. aureus (FA-32X-B). Briefly: Neutropenic thigh infection burden study, FA-resistant strain. It counts as in vivo, CD-1 mice. As to conditions: 50 mg/kg IP at 1, 2, 3 h postinfection, 8 h postinfection.
In data set [10] the test system is E. faecium ATCC 19434. Description: MIC against sensitive E. faecium. Format: cell-based, Enterococcus faecium. Put shortly: as §1
A short description of data set [11]: Mouse maximum tolerated dose / tolerability.
Data set [12] relates to FA-resistant strains of S. aureus ATCC 29213. It counts as cell-based, Staphylococcus aureus.
Data set [13] relates to S. aureus. Briefly: MIC shift in 50% human serum. Format: cell-based, Staphylococcus aureus. Put shortly: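 The CLSI broth microdilution MIC in cation-adjusted Mueller-Hinton broth was repeated against S. aureus with 50% human serum (ultrafiltrate, 30K Dalton membrane-filtered, unspecified gender) in the medium. Testing was in biological triplicate.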
In data set [14] the test system is S. aureus ATCC 29213. Description: Resistance frequency, large inoculum method. Format: cell-based, Staphylococcus aureus. As to conditions: 2, 4, 8, 16, 32X the MIC.
The test system of data set [15] is S. aureus ATCC BAA-1721. Description: MIC against S. aureus strain harboring the fusC gene. It counts as cell-based, Staphylococcus aureus. The following applies: S. aureus ATCC BAA-1721, fusC gene.
The subject of data set [16] is strains of S. aureus ATCC 29213 resistant to FA-CP. Description: MIC against FA-CP-resistant mutant strains. Format: cell-based, Staphylococcus aureus.

Here are results for nine compounds from article PMC8713577 (ACS infectious diseases, 2021).

Converted amounts (≈) assume the structure as drawn. Read-outs that look alike come from different tables or passages of the source.

The MIC is the least concentration at which growth counts as inhibited. The term half-life denotes how long it takes for the measured level to halve. The term IC50 denotes the concentration that inhibits the measured activity by half. The low end stands for greater potency in that assay, the high end for weaker potency in that assay. For `CC(=O)O[C@H]1C[C@@]2(C)[C@@H](C[C@@H](O)[C@H]3[C@@]4(C)CC[C@@H](O)[C@@H](C)[C@@H]4CC[C@@]32C)/C1=C(\CCC=C(C)C)C(=O)O` [FA, Fusidic acid, reference compound], the “increase in MIC upon resistance” value in data set [1] (L461K mutation) was above 2048 fold. The MIC in data set [1] (S. aureus clinical strains with EF-G L461K mutation) is above 256 µg/mL; in data set [1] (five S. aureus clinical isolates with EF-G V90I, H457Q, L461K, A655V), above 256 µg/mL; in [4] (Staphylococcus aureus, ATCC29213), 0.125 µg/mL (≈ 0.242 µM); in [10] (Enterococcus faecium, ATCC19434) it was 2 µg/mL (≈ 3.87 µM). The MIC range is 2 to 64 µg/mL in [1] (staphylococcal clinical isolates that carry the fusC gene) and 4 to 1024 µg/mL in data set [1] (strains that possess the fusB gene). In data set [2], the “activity against clinical isolates of S. aureus” value is “no cross-resistance with vancomycin and retained potent activity”. Also, the “S. aureus strains susceptible to FA” value in data set [3] is reported as 99.7%. In data set [5], the Cmax entry is “greater than 130 μg/mL”. Besides, the half-life in [5] is 10 to 14 h. Moreover, in [6], the “activity against VRE clinical isolates” value was “retained potent activity”. The compound also came in with an IC50 in data set [7] (Homo sapiens, HFF-1, 72 h) above 50 µM. Moreover, the “tolerability in mice, multiple doses” value in data set [8] was “well tolerated”. In addition, in data set [9], the “bacterial burden in thigh” value is recorded as “no efficacy”.
`CC(=O)OC1CC2(C)C(CC(O)C3C4(C)CCC(O)C(C)C4CCC32C)C1=C(CCC=C1CCCC1)C(=O)O` (stereo not shown) [FA-CP]: the “activity against clinical isolates of S. aureus” value in data set [2] was “no cross-resistance with vancomycin and retained potent activity”. Besides, in data set [11] (50 mg/kg, intraperitoneal injection, once-a-day for 4 days), the “tolerability in mice, multiple doses” value is listed as “well tolerated”. Further, the “tolerability in mice, single dose” value in data set [11] (single dose of 50 mg/kg, IP) is listed as “well tolerated”. In addition, the “improvement in activity against FA-resistant strains relative to FA” value in data set [12] (11 FA-resistant strains) is 2–8 fold. Besides, the MIC in [12] (FA-resistant strain FA-4X-A, EF-G T385N) turned out to be 2 µg/mL (≈ 3.68 µM); in data set [12] (FA-resistant strain FA-4X-B, EF-G T385N) it was 2 µg/mL (≈ 3.68 µM); in [12] (FA-resistant strain FA-8X-A, EF-G T385N), 2 µg/mL (≈ 3.68 µM); in data set [12] (FA-resistant strain FA-8X-B, EF-G R464L) it was 8 µg/mL (≈ 14.7 µM); in [12] (FA-resistant strain FA-16X-A, EF-G H457Y), 64 µg/mL (≈ 118 µM); in [12] (FA-resistant strain FA-32X-A, EF-G F88L), 128 µg/mL (≈ 236 µM). Besides, the MIC in data set [12] (FA-resistant strain FA-32X-B, EF-G P406L) was 4 µg/mL (≈ 7.37 µM); in [12] (FA-resistant strain FA-32X-C, EF-G H457L), 128 µg/mL (≈ 236 µM); in data set [12] (FA-resistant strain FA-32X-D, EF-G T436I), 2 µg/mL (≈ 3.68 µM); in data set [12] (FA-resistant strain FA-32X-E, EF-G H457N), 128 µg/mL (≈ 236 µM); in [12] (FA-resistant strain FA-32X-F, EF-G D434N), 32 µg/mL (≈ 59 µM); in data set [4] (S. aureus ATCC 29213, CLSI), 0.125 µg/mL (≈ 0.23 µM). In addition, the MIC in data set [10] (sensitive strain E. faecium ATCC 19434) was 2 µg/mL (≈ 3.68 µM); in [15], 8 µg/mL (≈ 14.7 µM). The “shift in MIC in 50% human serum compared to FA” value (“shift in MIC in 50% human serum” below) in data set [13] is recorded as “very similar”. For the same compound, in data set [4], the “antibacterial activity relative to FA” value was “equipotent activity to FA”. Besides, in data set [6], the “activity against VRE clinical isolates” value is “retained potent activity”. The “resistance frequency relative to FA” value in data set [14] was “modest improvement in resistance frequency at 2 and 32X the MIC”. In data set [7] (HFF-1 cells, 72 h), this compound gave an IC50 above 50 µM. Also, the “bacterial burden in thigh” value in data set [9] is reported as “reductions in bacterial burden”. Also, in data set [16] (highest MIC of colonies generated from FA-CP), the “fold increase in MIC from wild-type (WT) S. aureus” value turned out to be 512 fold. Further, the “highest MIC observed for colonies generated from FA-CP” value in [16] (resistance mutants generated at 32X the MIC) came out at 64 µg/mL. Besides, the “MIC for FA-CP” value in data set [16] (strain FA-CP-32X-1, EF-G H457Y) was 32 µg/mL; in data set [16] (strain FA-CP-32X-2, EF-G H457Y), 64 µg/mL; in [16] (strain FA-CP-32X-3, EF-G H457Y), 64 µg/mL; in [16] (strain FA-CP-32X-4, EF-G H457Y), 32 µg/mL; in data set [16] (strain FA-CP-32X-5, EF-G H457Y), 64 µg/mL; in [16] (strain FA-CP-32X-6, EF-G H457Y), 64 µg/mL. Besides, the “MIC for FA-CP” value was determined as 64 µg/mL in data set [16] (strain FA-CP-32X-7, EF-G H457Y); 64 µg/mL in data set [16] (strain FA-CP-32X-8, EF-G H457Y); 32 µg/mL in [16] (strain FA-CP-32X-9, EF-G H457Y); 32 µg/mL in data set [16] (strain FA-CP-32X-10, EF-G D434N); 32 µg/mL in data set [16] (strain FA-CP-32X-11, EF-G H457Y); 32 µg/mL in data set [16] (strain FA-CP-32X-12, EF-G D434N). Besides, the “MIC for FA-CP” value was 64 µg/mL in [16] (strain FA-CP-32X-13, EF-G H457Y); 32 µg/mL in data set [16] (strain FA-CP-32X-14, EF-G H457Y); 64 µg/mL in data set [16] (strain FA-CP-32X-15, EF-G H457Y); 64 µg/mL in [16] (strain FA-CP-32X-16, EF-G F88L); 64 µg/mL in data set [16] (strain FA-CP-32X-17, EF-G F88L); 64 µg/mL in data set [16] (strain FA-CP-32X-18, EF-G H457Y). In addition, the “MIC for FA-CP” value worked out at 32 µg/mL in [16] (strain FA-CP-32X-19, EF-G H457Y) and 32 µg/mL in data set [16] (strain FA-CP-32X-20, EF-G H457Y).
On to `CC(=O)OC1CC2(C)C(CC(O)C3C4(C)CCC(=O)C(C)C4CCC32C)C1=C(CCC=C(C)C)C(=O)O` (stereo not shown) [compound 5], for which the “MIC fold worse than FA” value in [4] is listed as 4–8 fold.
With `CC(=O)OC1CC2(C)C(CC(=O)C3C4(C)CCC(O)C(C)C4CCC32C)C1=C(CCC=C(C)C)C(=O)O` (stereo not shown) [compound 10], in data set [4], the “MIC fold worse than FA” value was 4–8 fold.
Take `CC(=O)OC1CC2(C)C(CC(O)C3C4(C)CCC(O)C(C)C4CCC32C)C1=C(CCC=C1CCCCC1)C(=O)O` (stereo not shown) [compound 26]: the “shift in MIC in 50% human serum” value in data set [13] is given as “very similar”. The same compound had an MIC in [4] (S. aureus ATCC 29213, CLSI) of 0.125 µg/mL (≈ 0.225 µM). Moreover, the “antibacterial activity relative to FA” value in data set [4] is listed as “equipotent activity to FA”. Also, in data set [14], the “resistance frequency relative to FA” value is “only displayed an improvement at 32X the MIC”. For the same compound, the IC50 in data set [7] (HFF-1 cells, 72 h) was above 50 µM.
Consider `CC(=O)O[C@H]1C[C@@]2(C)[C@@H](C[C@@H](O)[C@H]3[C@@]4(C)CC[C@@H](O)[C@@H](C)[C@@H]4CC[C@@]32C)/C1=C(\CCC=C1CCOCC1)C(=O)O` [compound 27], for which the “shift in MIC in 50% human serum” value in [13] was “very similar”. Moreover, the MIC in data set [4] (S. aureus ATCC 29213, CLSI) turned out to be 0.125 µg/mL (≈ 0.224 µM). The “antibacterial activity relative to FA” value in [4] is “equipotent activity to FA”. For the same compound, the “resistance frequency relative to FA” value in data set [14] is “worse resistance frequency relative to FA”. In data set [7] (HFF-1 cells, 72 h), this compound registered an IC50 above 50 µM.
As to `CC(=O)OC1CC2(C)C(CC(O)C3C4(C)CCC(O)C(C)C4CCC32C)C1C(CCCC(C)C)C(=O)O` (stereo not shown) [compound 28], the “antibacterial activity relative to FA” value in data set [4] is on record as “modest decreases in potency relative to FA”.
Regarding `CC(=O)O[C@H]1C[C@@]2(C)[C@@H](C[C@@H](O)[C@H]3[C@@]4(C)CC[C@@H](O)[C@@H](C)[C@@H]4CC[C@@]32C)/C1=C(\CCC=C(C)C)C(=O)O` [sodium fusidate], the “tolerability in mice, single dose” value in data set [8] (ip, 50 mg/kg) is “well tolerated”.
The compound `CN[C@H](CC(C)C)C(=O)N[C@H]1C(=O)N[C@@H](CC(N)=O)C(=O)N[C@H]2C(=O)N[C@H]3C(=O)N[C@H](C(=O)N[C@H](C(=O)O)c4cc(O)cc(O)c4-c4cc3ccc4O)[C@H](O)c3ccc(c(Cl)c3)Oc3cc2cc(c3O[C@@H]2O[C@H](CO)[C@@H](O)[C@H](O)[C@H]2O[C@H]2C[C@](C)(N)[C@H](O)[C@H](C)O2)Oc2ccc(cc2Cl)[C@H]1O` [vancomycin] showed an MIC in data set [6] of 512 µg/mL (≈ 353 µM).
